SUMO HTRF inh: SUMOylation inhibition; P63279; HTRF SUMOylation assay, SAE1/SAE2 + UBC9, in vitro; inhibition, % at 35 µM; 290,000 compounds, 0.36% hits; AID 2006; in the data active = inhibition above about 50%, passing the limit was not always enough
Target sequence (P63279 whole entry, looked up): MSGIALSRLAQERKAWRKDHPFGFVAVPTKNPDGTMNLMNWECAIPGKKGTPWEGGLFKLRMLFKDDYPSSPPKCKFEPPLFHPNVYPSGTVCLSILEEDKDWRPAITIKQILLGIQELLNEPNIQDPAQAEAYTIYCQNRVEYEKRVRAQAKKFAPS
CTSL1 counter: cathepsin L1 inhibition, PFM18AAP counter-screen. recombinant F. hepatica cathepsin L1, Z-Leu-Arg-MCA fluorescence. 300,000 compounds, 0.49% hits. inhibition, % at 5.96 µM;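 active = inhibition above the mean of all tested compounds plus 3 SD, set per screening campaign, cut at about 17% in these data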;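 also: 0% = plate median of test compound wells and 100% = 1 µM Z-Phe-Ala-diazomethylketone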
UCH37 DUB inh: inhibitors of human deubiquitinating enzyme UCH37 | Q9Y5K5 | purified proteasome/UCH37, Ub-AMC cleavage fluorescence | inhibition, % (test concentration not listed) | 330,000 compounds, 0.33% hits;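 active = mean inhibition over replicate wells above about 20%, limit read from the data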;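 also: 0% = compound-free wells with enzyme and 100% = wells lacking proteasome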
Target sequence (Q9Y5K5 whole entry, looked up): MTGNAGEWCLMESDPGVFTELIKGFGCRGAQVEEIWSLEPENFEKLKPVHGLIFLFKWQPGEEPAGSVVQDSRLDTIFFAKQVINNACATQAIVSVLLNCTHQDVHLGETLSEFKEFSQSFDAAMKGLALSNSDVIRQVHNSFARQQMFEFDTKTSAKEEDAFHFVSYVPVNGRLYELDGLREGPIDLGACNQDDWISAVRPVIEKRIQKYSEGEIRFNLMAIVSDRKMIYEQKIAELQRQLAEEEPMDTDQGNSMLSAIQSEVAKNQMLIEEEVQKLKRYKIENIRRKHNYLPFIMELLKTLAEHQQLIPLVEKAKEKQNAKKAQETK
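Signal – fluorescence, ex 355 nm, em 460 nm · System – Proteasome-bound UCH37 · Input – 0.15 nM proteasome as dispensed · Timing – 30 min preincubation with enzyme, 25 min cleavage at room temperature · Read-out basis – percent inhibition of cleavage signal versus uninhibited and no-proteasome wells · Medium – Tris-HCl pH 7.4 with ATP-MgCl2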
Neddyl block: cullin neddylation inhibition. inhibition, % at 25 µM. AID 651699. P61081+Q13564. TR-FRET cullin neddylation, biochemical. 360,000 compounds, 0.58% hits; in the data active = inhibition above about 36%
Active calls of the source: *. Compounds with a hit are over-represented: about 1.4% of the library has one in this group of screens.

For Cc1ccc(C(CSc2nccn2-c2ncc(C(F)(F)F)cc2Cl)=NO)cc1 the results were UCH37 DUB inh 1.
For O=C(NCCC1=CCCCC1)Nc1ccc2nsnc2c1 the results were SUMO HTRF inh 27, CTSL1 counter 24* and UCH37 DUB inh -40.
For CC(OC(=O)CNC(=O)c1ccc(Cl)c(Cl)c1)C(=O)N1CCOCC1 (stereo not given) the results were CTSL1 counter 25*, UCH37 DUB inh 3 and Neddyl block 5.
CSc1nc(NCCN(C)C)c2sc3nc(-c4ccco4)c4c(c3c2n1)CCC4 was read as UCH37 DUB inh -20 and Neddyl block 12.
`CC1=NC(=O)C(N=Nc2ccccc2C(=O)O)N1c1ccccc1` (stereo not given) gave SUMO HTRF inh 17, UCH37 DUB inh 21* and Neddyl block -45.
CCOc1cc(C=NNC(=O)C(=O)Nc2cc(Cl)ccc2C)ccc1O was read as UCH37 DUB inh -1.
For COc1ccc(Cn2c(N)c(C#N)c3nc4ccccc4nc32)cc1OC the results were SUMO HTRF inh 18, CTSL1 counter -2, UCH37 DUB inh -61 and Neddyl block 38*.
For COc1cccc(-c2noc(-c3cccnc3)n2)c1 the results were SUMO HTRF inh -7, CTSL1 counter 5, UCH37 DUB inh 1 and Neddyl block -2.
`N#CCCn1cc(C=NNC(=O)c2ccncc2)c(-c2ccccc2)n1` gave UCH37 DUB inh 5.
Screening Cc1c(NC(=O)Nc2cccs2)cccc1[N+](=O)[O-] returned SUMO HTRF inh -19, CTSL1 counter 17*, UCH37 DUB inh 4 and Neddyl block -1.
`CON=C(Cn1ncc(N2CCCC2)c(Br)c1=O)c1ccc(Cl)cc1` gave UCH37 DUB inh 3.
Screening COc1cc(NC(=O)N2c3ccccc3Sc3ccccc32)c(C(=O)O)cc1OC returned SUMO HTRF inh -9, CTSL1 counter 1, UCH37 DUB inh 5 and Neddyl block 42*.
CCOc1ccc(C2C=C(c3ccccc3)Nc3ncnn32)cc1 (stereo not given) was read as SUMO HTRF inh 52* and CTSL1 counter 1.
Screening C=CCn1c(CSc2nnc(-c3ccccc3)n2C)n[nH]c1=S returned SUMO HTRF inh 0, CTSL1 counter 28*, UCH37 DUB inh 0 and Neddyl block 3.
Cn1cccc1-c1cc(C(=O)NN=Cc2ccccc2Cl)[nH]n1 was read as UCH37 DUB inh -6.
Screening COc1ccc(/C=C2\Oc3cc(OCC(=O)N4CCC[C@H]4C(=O)O)ccc3C2=O)c(OC)c1 returned SUMO HTRF inh 1, CTSL1 counter 0, UCH37 DUB inh 3 and Neddyl block 3.
`COc1ccc(Cl)c(NC(=O)CC(C)=NNC(=O)CCc2ccccc2)c1` gave UCH37 DUB inh 5.
Screening COc1ccc(-c2nc3nc(C)c(Cc4ccccc4)c(=O)n3[nH]2)cc1 returned SUMO HTRF inh 19, CTSL1 counter -2, UCH37 DUB inh 5 and Neddyl block 46*.
`O=C(CN1C(=O)NC2NC(=O)NC21)NN=Cc1ccccc1F` (stereo not given) gave UCH37 DUB inh 3.
`Cn1cncc1C#Cc1ccc2cc(C(C)(C)O)oc(=O)c2c1` gave UCH37 DUB inh 8 and Neddyl block 20.
For CC1CN(C)C(C)CC1=NOc1ccccc1[N+](=O)[O-] (stereo not given) the results were UCH37 DUB inh 8.
Screening Cc1ccc(NS(=O)(=O)c2ccc3c(c2)n(C)c(=O)n3C)cc1C returned SUMO HTRF inh 11, CTSL1 counter 18*, UCH37 DUB inh 0 and Neddyl block -1.
N#CC1=C(N)C(C#N)(C#N)[C@H](c2ccoc2)[C@H]2CN(Cc3ccccc3)CC=C12 was read as SUMO HTRF inh 62*, CTSL1 counter 2, UCH37 DUB inh 3 and Neddyl block -1.
`CN(Cc1ccco1)c1ncnc2ccc(-c3ccoc3)cc12` gave UCH37 DUB inh 0 and Neddyl block 39*.
Screening CCN(CC)Cc1c(C)[nH]c2ccc(NC(C)=O)cc2c1=O returned Neddyl block 31.
For COc1ccccc1Oc1c(C)oc2cc(OC(=O)c3ccco3)ccc2c1=O the results were SUMO HTRF inh 52*, CTSL1 counter -8 and UCH37 DUB inh inactive.
For O=C1CC(c2ccc(O)c(O)c2)Oc2c1ccc(O)c2O (stereo not given) the results were SUMO HTRF inh 73*, CTSL1 counter 0, UCH37 DUB inh 5 and Neddyl block 20.
`COc1cc(C=NNc2ccc(Cl)c(C(=O)O)c2)ccc1OCC(=O)N1C(C)CCCC1C` (stereo not given) gave UCH37 DUB inh 5.
Cn1c(=O)c(NCCO)c2c3c(cccc31)C(=O)c1ccccc1-2 was read as SUMO HTRF inh 55*, CTSL1 counter 5, UCH37 DUB inh 11 and Neddyl block -105.
O=C(NCC1(c2ccccc2)CCCC1)c1ccc(Br)cc1 was read as SUMO HTRF inh -3, CTSL1 counter -2, UCH37 DUB inh 2 and Neddyl block -2.
Cc1ccc(-c2cc(-c3n[nH]c(=S)o3)c3ccccc3n2)cc1 was read as SUMO HTRF inh 23, CTSL1 counter 7, UCH37 DUB inh -3 and Neddyl block 49*.
Cc1ccc(NC(=O)CCC(=O)NN=Cc2coc3ccccc3c2=O)cc1 was read as UCH37 DUB inh -4.
`Cn1c2ccccc2c2c(C(=O)O)cn(C3CCCC3)c(=O)c21` gave SUMO HTRF inh 27, CTSL1 counter 18*, UCH37 DUB inh -170 and Neddyl block 0.
Cc1ccc(NC(=O)Nc2ccno2)cc1 was read as SUMO HTRF inh 72*, CTSL1 counter -2, UCH37 DUB inh 4 and Neddyl block 0.
For COc1ccc(-c2ncncc2-c2csc(C)n2)c(O)c1OC the results were SUMO HTRF inh 9, CTSL1 counter -4, UCH37 DUB inh 2 and Neddyl block -3.
For COc1cc(C=Nn2c(SC)nnc(C(C)(C)C)c2=O)ccc1O the results were UCH37 DUB inh 35*.
COc1cc(/C=C(\C#N)c2nc3ccc(C)cc3[nH]2)c([N+](=O)[O-])cc1OC was read as SUMO HTRF inh 11, CTSL1 counter 5, UCH37 DUB inh 10 and Neddyl block -14.
Screening CS/C(N)=N/N=Cc1ccc([N+](=O)[O-])cc1 returned UCH37 DUB inh 11.
Screening Cc1ccc(S(=O)(=O)NC2=C(N3CCN(Cc4ccccc4)CC3)C(=O)c3ccccc3C2=O)cc1 returned SUMO HTRF inh 8, CTSL1 counter -2, UCH37 DUB inh 6 and Neddyl block -59.
Screening COc1cc(/C=C2\C(=O)NN(c3ccccc3)C2=O)cc([N+](=O)[O-])c1O returned SUMO HTRF inh 6, CTSL1 counter 4, UCH37 DUB inh 21* and Neddyl block -28.
